Here are results for 22 compounds from ChEMBL document CHEMBL1146475, “Spasmolytic effects, mode of action, and structure-activity relationships of stilbenoids from Nidema boothii” (J Nat Prod, 2004).

Active and inactive are the calls of the source. The rule behind the calls is not given here.

Assay [1] concerns Ileum. In words: Spasmolytic activity in guinea pig ileum assessed as inhibition of spontaneous contraction. It counts as functional, tissue-based. The note with it: Cavia porcellus. The essentials: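 Ileum from male guinea-pigs (600-800 g) in Krebs-Henseleit, pH 7.4, isometric tension recorded. After 30 min stabilization and 10 min control period, DMSO-dissolved compound added, one concentration per segment, and recorded 10 min. Inhibition from area under curve of frequency and amplitude. Mean ±SEM of six experiments; IC50 by nonlinear curve fitting.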

Another assay deals with Calmodulin (Bos taurus) (UniProt P62157). In words: Binding affinity to bovine brain calmodulin by electrophoretic mobility assay in presence of calcium chloride. The essentials: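 CaM pretreated 1.5 h at 30 °C with CaCl2, then test compound (0.33 µg in DMSO) applied; interaction judged from CaM band mobility on 15% polyacrylamide gel electrophoresis.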
In assay [2] the test system is Ileum. The experiment in a line: Spasmolytic activity in guinea pig ileum assessed as inhibition of spontaneous contraction relative to papaverine. The assay is classed as functional, Cavia porcellus.
Assay [3] is described as follows: Inhibition of bovine brain CaM-dependent PDE assessed as inorganic phosphate release in presence of bovine brain calmodulin. Details: species or system Bos taurus. The method in brief: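 Bovine-brain CaM (0.2 µg) preincubated 3 min with 0.015 units CaM-deficient bovine-brain PDE in buffer with 0.3 units 5′-nucleotidase, 45 mM Tris-HCl, 5.6 mM Mg acetate, 45 mM imidazole, 2.5 mM CaCl2, pH 7.0; reaction started with 100 µL 10.8 mM cAMP, run 30 min. Phosphate measured by Sumner method at 660 nm. IC50 from concentration-inhibition curves, mean ±SEM of at least three experiments.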

For assay [4], the system named is Ileum. In words: Spasmolytic activity in guinea pig ileum assessed as inhibition of spontaneous contraction in presence of ODQ. It counts as functional, tissue-based. The note with it: Cavia porcellus. The method in brief:
(§1)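 Guinea-pig ileum spontaneous-contraction assay (male, 600-800 g, Krebs-Henseleit pH 7.4, isometric tension, 10 min responses, AUC-based inhibition) run in the presence of L-NAME (500 µM) or ODQ (100 µM). Concentration-response curves as mean ±SEM of six data.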

Assay [5] relates to Ileum. In words: Spasmolytic activity in guinea pig ileum assessed as inhibition of spontaneous contraction in presence of L-NAME. The assay is classed as functional, tissue-based. The note with it: Cavia porcellus. The method in brief:
as §1

What is called IC50 is the point on the concentration scale where inhibition reaches its midpoint. In the case of `COc1cc2ccc3c(OC)c(O)ccc3c2c(OC)c1O`, in the assay on Ileum [1], the IC50 was found to be 450 nM.

One may read the Emax as the maximal effect, on the per cent scale that the assay sets. For `COc1cccc(CCc2cc(O)cc(OC)c2)c1`, in the assay with Ileum [1], the Emax came to 58.6% and the 50% inhibitory concentration (IC50) was determined as 1280 nM. For the same compound, the result on Calmodulin (Bos taurus) was Active. For the same compound, the “Ratio IC50” value in the assay on Ileum [2] worked out at 3.3.

On to `COc1cccc(CCc2cc(OC)cc(OC)c2)c1`, for which, in the assay with Ileum [1], the Emax amounted to 75.6% and the IC50 was found to be 960 nM. The outcome on Calmodulin (Bos taurus) was Active. Besides, in the assay on Ileum [2], the “Ratio IC50” value is recorded as 4.41.

Regarding `COC1=CC(=O)C2=C(CCc3cc(O)ccc32)C1=O` [EPHEMERANTHOQUINONE], the IC50 in assay [3] was found to be 10900 nM. Further, the outcome at Calmodulin (Bos taurus) was Active.

Consider `Oc1cc(O)cc(CCc2ccc(O)c(O)c2)c1`, for which, in the assay on Ileum [1], the Emax came to 53.6% and the half-inhibitory concentration (IC50) came to 850 nM. Moreover, the outcome on Calmodulin (Bos taurus) was Active. For the same compound, in the assay with Ileum [2], the “Ratio IC50” value came out at 4.94.

Regarding `COc1cc(CCc2ccc(OC)c(OC)c2)cc(OC)c1`, in the assay with Ileum [1], the maximum response (Emax) is 84.9% and the IC50 was determined as 620 nM. Besides, the outcome at Calmodulin (Bos taurus) was Active. For the same compound, in the assay with Ileum [2], the “Ratio IC50” value is 6.82.

As to `COc1cc(O)cc(CCc2cccc(O)c2)c1` [BATATASIN III], in the assay on Ileum [1], the Emax is 67.5%. For the same compound, the IC50 was 240 nM in the assay with Ileum [1] and 13300 nM in assay [3]. Besides, the result with Ileum [4] and in the assay with Ileum [5] was inactive. Also, the outcome at Calmodulin (Bos taurus) was Active. Also, the “Ratio IC50” value with Ileum [2] is 17.62.

In the case of `COc1ccc(CCc2cc(O)cc(O)c2)cc1O`, in the assay with Ileum [1], the Emax is 51.8% and the IC50 is 700 nM. The outcome at Calmodulin (Bos taurus) was Active. The “Ratio IC50” value in the assay with Ileum [2] was found to be 5.99.

As to `COc1cc(O)cc(CCc2ccc(OC)c(OC)c2)c1`, in the assay on Ileum [1], the maximal effect (Emax) was 66% and the IC50 stood at 580 nM. For the same compound, the outcome at Calmodulin (Bos taurus) was Active. The “Ratio IC50” value in the assay on Ileum [2] is reported as 7.32.

As to `Oc1cccc(CCc2cc(O)cc(O)c2)c1`, in the assay with Ileum [1], the Emax came to 78.5% and the IC50 worked out at 2360 nM. Also, the result at Calmodulin (Bos taurus) was Active. Also, in the assay on Ileum [2], the “Ratio IC50” value was found to be 1.78.

Turning to `COc1cc(O)c2c(c1)CCc1cc(O)ccc1-2` [LUSIANTHRIDIN], the IC50 with Ileum [1] is 410 nM.

Take `COc1ccc(Cc2nccc3cc(OC)c(OC)cc23)cc1OC` [PAPAVERINE]: in the assay with Ileum [1], the Emax was 91.8% and the IC50 stood at 4230 nM.

In the case of `COc1ccc(CCc2ccccc2)cc1O`, in the assay on Ileum [1], the Emax came to 82.2% and the IC50 amounted to 1290 nM. Moreover, the IC50 in assay [3] worked out at 21200 nM. At Calmodulin (Bos taurus), the result was Active. In the assay on Ileum [2], the “Ratio IC50” value is 3.28.

For `Oc1ccc(CCc2cc(O)cc(O)c2)cc1` [DIHYDRORESVERATROL], in the assay on Ileum [1], the maximal response (Emax) turned out to be 64.1% and the IC50 turned out to be 1750 nM. Besides, the result on Calmodulin (Bos taurus) was Active. The “Ratio IC50” value in the assay on Ileum [2] was 2.42.

With `CN(C)CCCN1c2ccccc2Sc2ccc(Cl)cc21` [CHLORPROMAZINE], in the assay with Ileum [1], the Emax was 81.8% and the IC50 was found to be 180 nM. Besides, the half-inhibitory concentration (IC50) in assay [3] is 10300 nM. In addition, the “Ratio IC50” value with Ileum [2] is on record as 23.5.

With `COc1cc(CCc2ccc(O)c(OC)c2)cc(OC)c1`, in the assay on Ileum [1], the Emax turned out to be 76.4% and the IC50 was determined as 1390 nM. On Calmodulin (Bos taurus), the outcome was Active. In addition, the “Ratio IC50” value with Ileum [2] worked out at 3.05.

As to `COc1cc(O)cc(CCc2ccc(OC)c(O)c2)c1`, in the assay with Ileum [1], the Emax was 66.5% and the IC50 turned out to be 140 nM. The IC50 in assay [3] turned out to be 9000 nM. Moreover, the result on Calmodulin (Bos taurus) was Active. Also, the “Ratio IC50” value with Ileum [2] is given as 31.33.

Turning to `COc1cc(CCc2cc(OC)c(O)c(OC)c2)ccc1O` [MOSCATILIN], in the assay on Ileum [1], the Emax is 73.6% and the 50% inhibitory concentration (IC50) was 560 nM. Also, the “Ratio IC50” value with Ileum [2] amounted to 7.65.

Regarding `COC1=CC(=O)CC12CCc1cccc(O)c1C2=O` (stereo not given) [NIDEMONE], the half-inhibitory concentration (IC50) in assay [3] amounted to 3200 nM. Moreover, at Calmodulin (Bos taurus), the outcome was Active.

For `COc1cc(O)cc(CCc2ccc(O)cc2)c1`, the Emax in the assay with Ileum [1] stood at 85%. The IC50 in the assay on Ileum [1] stood at 140 nM; in assay [3] it was 10100 nM. The outcome at Calmodulin (Bos taurus) was Active. Also, in the assay with Ileum [2], the “Ratio IC50” value is 30.85.

With `Oc1cc(O)cc(CCc2ccccc2)c1` [DIHYDROPINOSYLVIN], in the assay with Ileum [1], the Emax is 83.3% and the IC50 was 1490 nM. Also, in assay [3], the IC50 worked out at 36600 nM. The result at Calmodulin (Bos taurus) was Active. The “Ratio IC50” value in the assay on Ileum [2] stood at 2.84.

Take `COc1cc(O)cc(CCc2ccc(O)c(OC)c2)c1` [GIGANTOL]: in the assay on Ileum [1], the Emax came out at 81.3%. In addition, the concentration for half-maximal inhibition (IC50) in the assay on Ileum [1] amounted to 260 nM; in assay [3] it was 7000 nM. Moreover, the outcome in the assay on Ileum [4] and in the assay on Ileum [5] was inactive. In addition, the outcome on Calmodulin (Bos taurus) was Active. For the same compound, in the assay with Ileum [2], the “Ratio IC50” value was 16.26.
